ChEMBL document CHEMBL5696442, “Discovery of type II inhibitors of TGFβ-activated kinase 1 (TAK1) and mitogen-activated protein kinase kinase kinase kinase 2 (MAP4K2)” (J Med Chem, 2015)

Key:
[1] = target: T1, Phosphorylase b kinase gamma catalytic chain, liver/testis isoform (Homo sapiens) (UniProt P15735); assay: Inhibition of PHKg2 Lys1 labeling site in human Huh-7 cell lysate at 1 uM by KiNativ Profiling analysis relative to control; type: subcellular
T1 sequence (whole entry): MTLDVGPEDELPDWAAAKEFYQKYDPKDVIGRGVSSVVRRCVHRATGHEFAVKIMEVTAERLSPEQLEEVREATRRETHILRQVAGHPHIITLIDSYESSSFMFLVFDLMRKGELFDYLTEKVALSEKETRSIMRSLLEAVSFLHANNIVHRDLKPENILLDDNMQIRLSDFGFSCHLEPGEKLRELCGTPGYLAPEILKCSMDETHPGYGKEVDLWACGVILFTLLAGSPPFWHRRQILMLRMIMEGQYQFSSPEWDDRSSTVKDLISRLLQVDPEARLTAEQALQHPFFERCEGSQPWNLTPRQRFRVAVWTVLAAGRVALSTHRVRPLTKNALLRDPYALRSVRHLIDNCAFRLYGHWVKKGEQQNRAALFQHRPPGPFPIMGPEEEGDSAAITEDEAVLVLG

[2] = target: Tyrosine-protein kinase ABL2 (Homo sapiens, UniProt P42684); assay: Inhibition of ARG ACT labeling site in human Huh-7 cell lysate at 1 uM by KiNativ Profiling analysis relative to control; type: subcellular
[3] = target: Mitogen-activated protein kinase kinase kinase 4 (Homo sapiens) (UniProt Q9Y6R4); assay: Inhibition of MAP3K4 Lys2 labeling site in human Huh-7 cells at 1 uM by KiNativ Profiling analysis relative to control; type: cell-based
[4] = target: T2, Serine/threonine-protein kinase Chk1 (Homo sapiens) (UniProt O14757); assay: Inhibition of CHK1 in human Huh-7 cells at 1 uM by KiNativ Profiling analysis relative to control; type: cell-based
T2 sequence (whole entry): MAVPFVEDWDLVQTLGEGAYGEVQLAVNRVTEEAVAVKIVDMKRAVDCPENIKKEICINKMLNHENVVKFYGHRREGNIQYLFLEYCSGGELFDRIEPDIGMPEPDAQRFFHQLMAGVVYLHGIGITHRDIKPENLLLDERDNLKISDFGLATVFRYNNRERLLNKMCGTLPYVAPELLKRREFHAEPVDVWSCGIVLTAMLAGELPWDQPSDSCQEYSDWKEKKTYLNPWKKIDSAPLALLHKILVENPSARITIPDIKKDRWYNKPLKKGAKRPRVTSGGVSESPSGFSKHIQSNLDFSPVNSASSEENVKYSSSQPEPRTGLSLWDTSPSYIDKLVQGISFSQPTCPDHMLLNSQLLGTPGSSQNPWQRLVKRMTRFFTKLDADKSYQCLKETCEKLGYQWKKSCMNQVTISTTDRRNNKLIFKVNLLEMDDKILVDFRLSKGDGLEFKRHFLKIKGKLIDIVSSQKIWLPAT

[5] = target: T3, Serine/threonine-protein kinase ULK3 (Homo sapiens) (UniProt Q6PHR2); assay: Inhibition of ULK3 Lys2 labeling site in human A-375 cells at 0.5 uM by KiNativ Profiling analysis relative to control; type: cell-based
T3 sequence (whole entry): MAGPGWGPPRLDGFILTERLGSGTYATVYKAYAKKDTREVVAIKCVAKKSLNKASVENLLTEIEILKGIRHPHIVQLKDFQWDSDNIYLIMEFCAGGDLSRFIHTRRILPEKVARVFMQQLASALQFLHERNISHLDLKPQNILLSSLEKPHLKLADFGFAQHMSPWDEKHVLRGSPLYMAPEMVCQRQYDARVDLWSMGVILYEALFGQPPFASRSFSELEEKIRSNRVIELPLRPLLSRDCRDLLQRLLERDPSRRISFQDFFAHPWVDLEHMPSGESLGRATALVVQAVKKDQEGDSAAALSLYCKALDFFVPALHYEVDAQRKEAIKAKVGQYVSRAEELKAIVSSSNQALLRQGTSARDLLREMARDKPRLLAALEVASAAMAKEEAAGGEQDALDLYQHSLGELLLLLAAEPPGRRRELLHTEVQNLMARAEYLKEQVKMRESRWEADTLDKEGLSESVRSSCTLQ

[6] = target: T4, Serine/threonine-protein kinase TAO1 (Homo sapiens) (UniProt Q7L7X3); assay: Inhibition of TAO1 Lys2 labeling site in human A-375 cells at 0.5 uM by KiNativ Profiling analysis relative to control; type: cell-based
T4 sequence (whole entry): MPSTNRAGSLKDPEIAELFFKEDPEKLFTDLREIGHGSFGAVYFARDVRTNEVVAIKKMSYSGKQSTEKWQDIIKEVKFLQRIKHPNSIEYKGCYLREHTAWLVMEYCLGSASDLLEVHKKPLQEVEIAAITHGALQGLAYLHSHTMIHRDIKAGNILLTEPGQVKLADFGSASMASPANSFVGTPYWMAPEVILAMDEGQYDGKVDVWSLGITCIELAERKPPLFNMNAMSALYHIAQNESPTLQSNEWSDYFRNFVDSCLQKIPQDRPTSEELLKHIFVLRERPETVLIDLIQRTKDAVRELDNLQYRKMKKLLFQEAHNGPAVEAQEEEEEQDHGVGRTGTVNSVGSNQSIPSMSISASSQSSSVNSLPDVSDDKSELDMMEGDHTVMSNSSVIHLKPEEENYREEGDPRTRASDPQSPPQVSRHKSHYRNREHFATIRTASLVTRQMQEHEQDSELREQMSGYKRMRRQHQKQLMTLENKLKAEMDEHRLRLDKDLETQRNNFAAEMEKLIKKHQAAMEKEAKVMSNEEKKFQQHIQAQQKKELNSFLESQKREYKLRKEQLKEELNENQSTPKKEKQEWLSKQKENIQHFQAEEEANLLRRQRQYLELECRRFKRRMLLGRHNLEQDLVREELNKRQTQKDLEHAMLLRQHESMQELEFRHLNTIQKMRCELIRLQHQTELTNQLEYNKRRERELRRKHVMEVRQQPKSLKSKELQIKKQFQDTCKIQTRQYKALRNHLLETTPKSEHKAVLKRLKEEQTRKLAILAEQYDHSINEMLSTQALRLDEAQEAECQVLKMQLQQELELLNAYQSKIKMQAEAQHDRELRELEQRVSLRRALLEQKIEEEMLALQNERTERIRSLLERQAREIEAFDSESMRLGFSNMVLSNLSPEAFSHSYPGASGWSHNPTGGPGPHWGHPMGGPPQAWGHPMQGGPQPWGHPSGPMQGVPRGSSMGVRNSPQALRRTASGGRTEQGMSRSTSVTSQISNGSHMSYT

[7] = target: DNA-PK/Ku70/Ku85 (Homo sapiens) (UniProt P78527+P12956+P13010); assay: Inhibition of DNAPK ATP labeling site harbouring KGGSWIQEINVAEK in human A-375 cells at 0.5 uM by KiNativ Profiling analysis relative to control; type: cell-based
How it was run: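 Live A375 melanoma cells were treated with compound at 0.5 or 5 μM, then lysed. Lysates were labeled with a lysine-reactive ATP or ADP-biotin probe. The read-out was protection of each kinase probe-labeling site from labeling, relative to control.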

[8] = target: Serine/threonine-protein kinase 16 (Homo sapiens) (UniProt O75716); assay: Inhibition of STK16 (unknown origin) at 1 uM by Ambit Kinomescan binding assay relative to control
Serine/threonine-protein kinase 16 (Homo sapiens), sequence (O75716 whole entry): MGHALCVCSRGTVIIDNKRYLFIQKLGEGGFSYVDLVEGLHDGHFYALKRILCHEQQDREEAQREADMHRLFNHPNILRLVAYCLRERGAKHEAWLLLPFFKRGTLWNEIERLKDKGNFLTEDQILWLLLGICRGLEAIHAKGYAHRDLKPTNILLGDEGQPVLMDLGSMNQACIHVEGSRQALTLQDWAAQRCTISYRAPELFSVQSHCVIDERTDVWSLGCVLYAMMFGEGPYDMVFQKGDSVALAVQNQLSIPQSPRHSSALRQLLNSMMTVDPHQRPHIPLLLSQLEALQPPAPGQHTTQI

Tyrosine-protein kinase ABL2, sequence (P42684 whole entry): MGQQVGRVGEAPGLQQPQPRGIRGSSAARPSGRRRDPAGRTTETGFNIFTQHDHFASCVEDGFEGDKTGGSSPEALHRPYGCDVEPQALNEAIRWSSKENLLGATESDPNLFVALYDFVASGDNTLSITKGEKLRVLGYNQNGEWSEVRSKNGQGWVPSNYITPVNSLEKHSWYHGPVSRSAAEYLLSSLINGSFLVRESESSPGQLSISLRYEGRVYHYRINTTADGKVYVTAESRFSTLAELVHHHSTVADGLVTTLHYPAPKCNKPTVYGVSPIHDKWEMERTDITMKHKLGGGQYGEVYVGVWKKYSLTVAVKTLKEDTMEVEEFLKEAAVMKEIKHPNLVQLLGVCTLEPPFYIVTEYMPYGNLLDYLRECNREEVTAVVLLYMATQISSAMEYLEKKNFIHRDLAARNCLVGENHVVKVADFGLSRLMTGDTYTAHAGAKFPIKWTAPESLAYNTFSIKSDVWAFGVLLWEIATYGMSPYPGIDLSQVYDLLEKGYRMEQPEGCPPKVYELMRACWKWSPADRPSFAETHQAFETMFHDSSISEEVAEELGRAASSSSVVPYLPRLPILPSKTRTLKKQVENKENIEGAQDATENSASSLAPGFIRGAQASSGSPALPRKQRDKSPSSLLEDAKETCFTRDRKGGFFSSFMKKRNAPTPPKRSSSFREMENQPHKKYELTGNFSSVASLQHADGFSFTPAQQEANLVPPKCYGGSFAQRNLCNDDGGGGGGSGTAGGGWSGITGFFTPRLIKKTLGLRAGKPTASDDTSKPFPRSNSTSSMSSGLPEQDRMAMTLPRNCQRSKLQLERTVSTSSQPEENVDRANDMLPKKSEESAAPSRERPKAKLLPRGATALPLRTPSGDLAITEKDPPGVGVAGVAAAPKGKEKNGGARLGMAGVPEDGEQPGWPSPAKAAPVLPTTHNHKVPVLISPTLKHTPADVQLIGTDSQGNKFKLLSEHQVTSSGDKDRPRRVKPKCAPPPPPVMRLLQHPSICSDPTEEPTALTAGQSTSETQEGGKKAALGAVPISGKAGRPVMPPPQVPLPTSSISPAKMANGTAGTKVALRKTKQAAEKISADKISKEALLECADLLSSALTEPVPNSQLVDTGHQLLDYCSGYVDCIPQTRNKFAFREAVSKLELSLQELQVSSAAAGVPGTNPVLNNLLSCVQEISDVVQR
Mitogen-activated protein kinase kinase kinase 4 (Homo sapiens), sequence (Q9Y6R4 whole entry): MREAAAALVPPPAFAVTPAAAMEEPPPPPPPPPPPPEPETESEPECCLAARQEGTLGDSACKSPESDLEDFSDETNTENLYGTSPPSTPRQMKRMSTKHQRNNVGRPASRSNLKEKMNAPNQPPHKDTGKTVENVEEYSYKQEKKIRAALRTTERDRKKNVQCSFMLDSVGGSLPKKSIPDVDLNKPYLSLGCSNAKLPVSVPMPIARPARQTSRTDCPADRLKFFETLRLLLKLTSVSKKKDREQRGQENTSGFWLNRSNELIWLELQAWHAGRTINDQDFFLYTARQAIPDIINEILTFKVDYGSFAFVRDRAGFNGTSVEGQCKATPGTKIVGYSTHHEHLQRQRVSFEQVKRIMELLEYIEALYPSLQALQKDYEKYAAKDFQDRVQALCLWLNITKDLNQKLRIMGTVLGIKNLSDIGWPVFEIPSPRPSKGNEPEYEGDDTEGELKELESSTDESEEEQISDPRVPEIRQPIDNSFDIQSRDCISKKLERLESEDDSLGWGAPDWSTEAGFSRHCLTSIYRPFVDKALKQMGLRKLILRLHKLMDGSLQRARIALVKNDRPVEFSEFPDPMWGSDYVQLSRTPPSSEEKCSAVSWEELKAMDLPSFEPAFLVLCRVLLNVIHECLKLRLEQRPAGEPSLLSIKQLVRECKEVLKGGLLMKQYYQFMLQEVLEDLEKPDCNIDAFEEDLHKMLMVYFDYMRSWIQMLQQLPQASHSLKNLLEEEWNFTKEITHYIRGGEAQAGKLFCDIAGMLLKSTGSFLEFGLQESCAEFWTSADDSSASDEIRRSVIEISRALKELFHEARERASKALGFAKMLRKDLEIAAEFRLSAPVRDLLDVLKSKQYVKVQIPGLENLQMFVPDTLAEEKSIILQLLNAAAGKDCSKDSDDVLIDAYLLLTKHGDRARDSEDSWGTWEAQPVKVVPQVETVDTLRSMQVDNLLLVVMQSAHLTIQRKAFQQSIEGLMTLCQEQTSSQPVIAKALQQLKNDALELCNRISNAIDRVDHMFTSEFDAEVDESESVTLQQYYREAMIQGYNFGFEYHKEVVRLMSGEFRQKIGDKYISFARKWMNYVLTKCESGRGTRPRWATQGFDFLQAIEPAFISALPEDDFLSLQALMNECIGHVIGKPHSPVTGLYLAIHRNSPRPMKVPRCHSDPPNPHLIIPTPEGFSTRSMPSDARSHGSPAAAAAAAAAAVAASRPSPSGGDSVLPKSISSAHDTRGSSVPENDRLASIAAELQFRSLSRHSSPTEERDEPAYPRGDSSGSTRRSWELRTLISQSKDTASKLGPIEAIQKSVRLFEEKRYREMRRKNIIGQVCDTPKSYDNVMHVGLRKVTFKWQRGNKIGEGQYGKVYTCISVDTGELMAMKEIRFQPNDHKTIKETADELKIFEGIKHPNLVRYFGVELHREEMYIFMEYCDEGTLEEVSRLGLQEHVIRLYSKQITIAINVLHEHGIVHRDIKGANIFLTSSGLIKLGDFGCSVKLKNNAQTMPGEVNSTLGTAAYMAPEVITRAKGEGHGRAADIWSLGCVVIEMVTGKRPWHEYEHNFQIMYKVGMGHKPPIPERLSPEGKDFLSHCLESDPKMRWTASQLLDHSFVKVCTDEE

Compound	inhibition [1]	inhibition [2]	inhibition [3]	inhibition [4]	inhibition [5]	inhibition [6]	inhibition [7]	inhibition [8]
CNc1cc(Oc2cc(C(=O)Nc3cc(N4CCN(C)CC4)cc(C(F)(F)F)c3)ccc2C)ncn1	0.2%	49.4%	77%	–	–	–	–	–
CCN1CCN(Cc2ccc(NC(=O)c3ccc(C)c(Oc4ccnc5[nH]ccc45)c3)cc2C(F)(F)F)CC1	–	–	–	-0.4%	-2.5%	-5.6%	34%	–
CNc1cc(Oc2cc(C(=O)Nc3cc(-n4cnc(C)c4)cc(C(F)(F)F)c3)ccc2C)ncn1	–	59.7%	–	–	–	–	–	–
CCN1CCN(Cc2ccc(NC(=O)c3ccc(C)c(/C=C/c4cnc5[nH]ccc5c4OC)c3)cc2C(F)(F)F)CC1	–	–	–	–	8.5%	6.6%	17.8%	100%
